{"data": "Measured values gathered from unrelated publications", "target": "Activin receptor type-1B (ACVR1B, Homo sapiens, UniProt P36896)", "Sequence (P36896 24-505, as in one of the studies)": "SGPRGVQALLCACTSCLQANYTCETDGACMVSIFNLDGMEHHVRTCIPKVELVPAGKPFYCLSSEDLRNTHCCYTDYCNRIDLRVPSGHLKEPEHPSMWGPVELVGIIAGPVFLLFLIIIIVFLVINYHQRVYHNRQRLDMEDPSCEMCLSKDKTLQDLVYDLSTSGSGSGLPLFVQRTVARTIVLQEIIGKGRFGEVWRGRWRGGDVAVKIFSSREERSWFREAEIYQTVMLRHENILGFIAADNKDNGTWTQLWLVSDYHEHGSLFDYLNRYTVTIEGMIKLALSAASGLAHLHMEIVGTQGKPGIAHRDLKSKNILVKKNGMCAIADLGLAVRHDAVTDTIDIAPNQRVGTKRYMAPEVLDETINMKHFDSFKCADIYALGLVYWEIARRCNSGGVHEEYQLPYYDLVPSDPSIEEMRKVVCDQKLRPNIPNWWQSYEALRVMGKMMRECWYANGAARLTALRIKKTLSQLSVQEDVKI", "note": "Protocols differ between the studies behind these lines."}
{"SMILES": "Cn1cc(-c2cc(F)cc(N3CCn4c(cc5c4CCCC5)C3=O)c2CO)cc(Nc2ccc(N3CCN(C4COC4)CC3)cn2)c1=O", "effect on": "enzyme activity", "action": "inhibitor", "concentration": "0.1 µM", "quantity": "inhibition", "value": "-1%"}
{"SMILES": "Cn1cncc1[C@](O)(COc1ccc(C#N)cc1-c1ccc(OC(F)(F)F)cc1)c1ccc(C#N)cc1", "effect on": "cell-free assay", "method": "competition with immobilised ligand", "concentration": "1 µM", "quantity": "remaining binding", "value": "87%"}
{"SMILES": "COc1ncccc1-c1cnn2ccc(N3CCN(C(=O)OC(C)C)CC3)nc12", "effect on": "binding", "method": "competition with immobilised ligand", "concentration": "1 µM", "quantity": "remaining binding", "value": "93%"}
{"SMILES": "Nc1ncc(-c2nc(N3CCOCC3)nc(N3CCOCC3)n2)c(C(F)F)n1", "effect on": "binding", "method": "competition with immobilised ligand", "concentration": "10 µM", "quantity": "remaining binding", "value": "94%"}
{"SMILES": "Cc1nn(C)cc1-c1nc2c(N3CCN(Cc4ccc(Cl)cc4)CC3)c(Cl)cnc2[nH]1", "effect on": "binding", "method": "competition with immobilised ligand", "concentration": "1 µM", "quantity": "remaining binding", "value": "68%"}
{"SMILES": "C#Cc1n[nH]c2c(-c3cn([C@@H](C)c4ccccn4)c(=O)[nH]c3=O)cc(F)cc12", "effect on": "enzyme activity", "action": "inhibitor", "concentration": "0.1 µM", "quantity": "inhibition", "value": "-3.4%"}
{"SMILES": "Cn1cc(-c2cccc(N3CCc4c(sc5c4CC(C)(C)C5)C3=O)c2CO)cc(Nc2ccncn2)c1=O", "effect on": "enzyme activity", "action": "inhibitor", "concentration": "1 µM", "quantity": "inhibition", "value": "-5%"}
{"SMILES": "CC(C)(C)c1cc(C=C(C#N)C#N)cc(Br)c1O", "effect on": "enzyme activity", "action": "inhibitor", "concentration": "0.5 µM", "quantity": "remaining activity", "value": "108%"}
{"SMILES": "N#CC1(c2ccccn2)CCN(Cc2cc(C(=O)O)c(=O)n3ccccc23)CC1", "effect on": "cell-free assay", "method": "competition with immobilised ligand", "concentration": "1 µM", "quantity": "remaining binding", "value": "94%"}
{"SMILES": "O=c1[nH]c2ccccc2n1C1CCN(Cc2ccc(-c3[nH]c4cc5ncnc5cc4nc3-c3ccccc3)cc2)CC1", "effect on": "cell-free assay", "concentration": "0.5 µM", "quantity": "remaining signal", "value": "111%"}
{"SMILES": "COc1cc(Nc2ncc(F)c(Nc3ccc4c(n3)NC(=O)C(C)(C)O4)n2)cc(OC)c1OC", "effect on": "binding", "method": "competition with immobilised ligand", "concentration": "10 µM", "quantity": "inhibition", "value": "55%"}
{"SMILES": "C#Cc1n[nH]c2c(-c3cn([C@@H](C)c4ccccc4)c(=O)[nH]c3=O)cc(F)cc12", "effect on": "enzyme activity", "action": "inhibitor", "concentration": "0.1 µM", "quantity": "inhibition", "value": "-3.3%"}
